According to ChEMBL document CHEMBL3751716, “Identification of 5-Methoxyflavone as a Novel DNA Polymerase-Beta Inhibitor and Neuroprotective Agent against Beta-Amyloid Toxicity” (J Nat Prod, 2015):
Active and inactive are the calls of the source. The calls are words filed in the database; no cut-off is given here.

Key:
[1] = Cytotoxicity against mouse 88TAg fibroblasts assessed as compound level causing reduction of cell viability incubated for 2 hrs by MTT assay
Outline: (§1)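 Mouse embryonic fibroblasts, 92TAg (wild type) or 88TAg (pol-β null), were seeded 5 × 10^3/well and serum-deprived at treatment. Compound (5-60 μM) was given 2 h, then a 2 h MMS pulse (500 μM for 92TAg, 250 μM for 88TAg). After washout, compound was re-added and viability read 24 h from start by MTT (0.9 mg/mL, 2 h, 37 °C; DMSO lysis; A570). Means ± SEM, 3-9 determinations.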

Mus musculus [2] = species: Mus musculus; assay: Effect on cell cycle distribution in against polymerase-beta knock out mouse 88TAg cells assessed as cell accumulation at S-phase at 8 ug/ml incubated for 15 hrs by propidium iodide staining based cytofluorimetric analysis; type: functional
Outline: (§2)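 Mouse embryonic fibroblasts (wild-type 92TAg; pol-β-null 88TAg) grown in DMEM with 10% FBS at 37 °C and 5% CO2. Synchronized in 0.2% FBS medium for 72 h, then returned to 10% FBS medium with compound for 15 h. Cell-cycle phase percentages scored by cytofluorimetry of propidium iodide-labeled cells. Experiments run at least in triplicate, one-way ANOVA.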

Mus musculus [3] = species: Mus musculus; assay: Effect on cell cycle distribution in against mouse 92TAg cells assessed as cell accumulation at S-phase at 8 ug/ml incubated for 15 hrs by propidium iodide staining based cytofluorimetric analysis; type: functional; outline: as §2
[4] = Cytotoxicity against mouse 88TAg fibroblasts assessed as reduction of cell viability at 60 uM incubated for 2 hrs by MTT assay; outline: as §1
[5] = molecular target: DNA polymerase beta (Homo sapiens) (UniProt P06746); conditions: 50 uM
[6] = Cytotoxicity against Sprague-Dawley rat cortical neurons at 50 uM by MTT assay; conditions: cortical neurone
[7] = test system: DNA polymerase beta (Mus musculus); assay: Inhibition of DNA polymerase-beta in mouse wild-type 92TAg cells assessed as increase in MMS toxicity at 1 to 60 uM incubated for 2 hrs prior to MMS challenge for 2 hrs followed by post wash compound addition measured after 24 hrs by MTT assay

## C[C@H](C(=O)O)c1cccc(C(=O)c2ccccc2)c1 [DEXKETOPROFEN]
[1]
  Activity: Non-toxic

## C[C@@]1(CO)[C@H](O)CC[C@@]2(C)[C@H]1CC[C@H]1C[C@@H]3C[C@@]12CC[C@]3(O)CO
Mus musculus [2]
  Activity: Active
Mus musculus [3]
  Activity: Active

## O=c1cc(-c2ccccc2O)oc2c1ccc1ccccc12
[4]
  Activity: <= 90%
[1]
  Activity: 10 µM

## c1ccc2c(c1)c1ccccc1n2Cn1c2ccccc2c2ccccc21
[1]
  Activity: <= 90%

## CC1(C)CC[C@]2(C(=O)O)CC[C@]3(C)C(=CC[C@@H]4[C@@]5(C)CC[C@H](O)C(C)(C)[C@@H]5CC[C@]43C)[C@@H]2C1 [OLEANOLIC_ACID]
[5]
  inhibition: Active
[6]
  Activity: Toxic

## Cc1ccccc1Nc1nc2ccc([N+](=O)[O-])cc2nc1Nc1ccccc1C
[1]
  Activity: <= 90%

## CC1(C)NCCC12C(=O)N(Cc1ccccc1)c1ccccc12 (stereo unspecified)
[1]
  Activity: Non-toxic
[7]
  inhibition: inactive
